In the library only some 2.6% were active in any assay of this set; here they are far more common.
Rce1 inh: yeast Rce1p protease inhibitors, primary screen, biochemical, fluorescence, cell-free homogeneous. CAAX prenyl protease 2 (Saccharomyces cerevisiae (strain ATCC 204508 / S288c)), Q03530. yeast membranes, quenched prenylated peptide cleavage fluorescence. calls only. actives 0.27% (n = 290,000). AID 2563, 2010;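 active = fall in fluorescence gain of 50% or more versus controls, with final raw signal at or below 3038400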;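 note: plate controls were neutral control wells for no effect and wells lacking membranes for full effect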
GRK2 inh: compounds blocking aptamer binding on GRK2 – biochemical, human GRK2, bead flow cytometry, HTS, primary screen; Beta-adrenergic receptor kinase 1 (Homo sapiens), P25098; FAM-aptamer displacement from GRK2; inhibition of aptamer binding, % at 10 µM; actives 0.59% (n = 330,000); AID 488847, 2010;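 active = inhibition of aptamer binding above 40%, roughly 3 SD of noise, on plates passing a quality check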;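 note: median bead fluorescence of bound FAM aptamer so fluorescent compounds give negative values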
Target sequence (P25098 whole entry, looked up): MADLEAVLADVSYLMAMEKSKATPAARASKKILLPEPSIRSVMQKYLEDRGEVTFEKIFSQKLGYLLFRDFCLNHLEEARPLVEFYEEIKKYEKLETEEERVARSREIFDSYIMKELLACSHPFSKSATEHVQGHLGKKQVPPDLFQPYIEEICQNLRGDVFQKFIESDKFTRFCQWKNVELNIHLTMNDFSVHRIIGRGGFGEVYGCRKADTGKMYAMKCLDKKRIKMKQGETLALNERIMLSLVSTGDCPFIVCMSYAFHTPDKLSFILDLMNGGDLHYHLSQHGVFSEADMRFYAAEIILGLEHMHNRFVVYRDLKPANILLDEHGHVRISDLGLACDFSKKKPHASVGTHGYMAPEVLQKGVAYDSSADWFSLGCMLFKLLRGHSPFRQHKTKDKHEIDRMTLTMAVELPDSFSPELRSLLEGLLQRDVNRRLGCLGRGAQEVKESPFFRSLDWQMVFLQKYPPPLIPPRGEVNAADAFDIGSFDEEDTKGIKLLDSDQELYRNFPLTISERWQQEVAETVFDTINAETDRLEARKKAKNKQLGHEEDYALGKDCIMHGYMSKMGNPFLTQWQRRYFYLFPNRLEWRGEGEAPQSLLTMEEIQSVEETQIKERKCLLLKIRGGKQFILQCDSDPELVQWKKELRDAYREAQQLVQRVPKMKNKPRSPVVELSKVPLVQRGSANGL
T cell HTS: modulators of CD8 T cell-vesicle binding, primary screen, mouse 2C CD8+ T cells, flow cytometry; 2C CD8+ T cell-vesicle binding; hits give low values; response (vesicle binding), % at 7 µM; actives 0.068% (n = 330,000); AID 2052, 2009;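 active = response, share of CD8 T cells binding vesicles, and their 90th percentile fluorescence all below set limits, cut at about 80% in these data, passing the limit was not always enough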;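 note: values below 100% mean blocked vesicle binding to the CD8+ T cells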
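System: murine 2C transgenic CD8+ T lymphocytes; also added: QL9-loaded Drosophila micro-vesicles; times: binding 1.5 h at 37 °C; measured by: flow cytometry, PE anti-B7-1 (FL2) versus Alexa647 anti-CD8 (FL8), PFA-fixed; control set: Peptide-free naked vesicles (low) and QL9 vesicles with 0.7% DMSO vehicle (high)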
SKN-1 inh: suppressors of acrylamide-induced Pgst-4::GFP reporter in worms, primary screen, SKN-1 inhibitor project, whole organism, uHTS, GFP/RFP fluorescence ratio, strain VP596; C. elegans VP596 Pgst-4::GFP/RFP ratio, 24 h; inhibition, % at 21.8 µM; actives 0.49% (n = 360,000); AID 624304, 2012;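 active = interference check ratio from 0.5 to 1.5 plus GFP to RFP signal ratio inhibition reaching or exceeding a fixed threshold, cut at about 30% in these data, passing the limit was not always enough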
Myeloid diff 2: induction of myeloid progenitor differentiation, primary screen, cell-based, flow cytometry, MLPCN library. calls only at 10 µM. AID 624256, 2012. actives 1% (n = 360,000). ER-HoxA9 myeloid progenitors, lysozyme-GFP differentiation;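 active = normalized GFP-positive differentiation at or above the plate's own cutoff, the solvent-only control mean plus 3 SD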;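 note: cells exposed to compound for four days before flow analysis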
Rin1 Abl inh: inhibitors of Rin1-Abl protein binding, primary screen, biochemical, TR-FRET; Tyrosine-protein kinase ABL1 (Homo sapiens) + Ras and Rab interactor 1 (Homo sapiens), …; inhibition, % at 7.35 µM; AID 588664, 2011; actives 0.4% (n = 360,000); in the data active = inhibition above about 5%, passing the limit was not always enough
* hit, by the source's call; i = inactive; u = inconclusive; x = no result given; + = active, no number.

SMILES	Rce1 inh	GRK2 inh	T cell HTS	SKN-1 inh	Myeloid diff 2	Rin1 Abl inh
Cc1cc(C)n(C2CC(=O)N(c3ccc(C)c(Cl)c3)C2=O)n1 (centres undefined)	i	0	836	8	i	1
O=C(COc1ccccc1Cl)Nc1ccc(N2CCCC2)cc1	i	54*	277	-10	i	2
CCOC(=O)N1CCN(C(=O)C[C@@H]2C[C@@]3(C(=O)OCC)CCC=C3N(Cc3cccc4ccccc34)C2=O)CC1	x	x	x	0	i	x
CCN(C(=O)CSc1nnc(C)n1-c1ccc(C)cc1)c1c(N)n(Cc2ccccc2)c(=O)[nH]c1=O	x	x	x	3	i	2
C#CCOCCOCCOCCNc1nc(N2CCN(C(=O)CCCCCCCCCCNC(=O)Cn3cc(CCCCCN)nn3)CC2)nc(N2CCN(C(=O)CCCCCCCCCCNC(=O)Cn3cc(CCCCCN)nn3)CC2)n1	x	0	299	16	i	13*
COc1ccc(C2=NN(C(=O)c3ccncc3)C(c3ccccc3O)C2)cc1 (centres undefined)	i	0	415	11	i	1
Cc1ccc(NC(=O)CCNC(=O)c2ccc([N+](=O)[O-])cc2)cc1C	i	3	238	2	+	2
Cn1c(=O)c2c(nc(NCCc3ccccc3)n2Cc2ccc(F)cc2)n(C)c1=O	i	0	810	12	i	0
CCn1c(SCC(=O)NC2CCCCC2)nnc1-c1cc2cccc(OC)c2o1	i	1	521	45*	i	-6
O=[N+]([O-])c1ccc(N/N=C/c2cn(-c3ccccc3)nc2-c2ccccc2)cc1	i	0	213	-5	+	-1
Cc1ccn2c(C(=O)N/N=C\c3ccccc3[N+](=O)[O-])c(C)nc2c1	i	0	415	5	+	-3
CCOc1ccc(-n2ccnc(SCC(=O)NC3CCCC3)c2=O)cc1	+	0	378	2	i	-1
Nc1c(Cl)ncnc1N/N=C/c1ccc2ccccc2n1	x	0	214	-1	u	6.4*
O=C(/C=C/Nc1ccc(F)cc1)c1cccs1	i	0	255	25	i	-3
O=C(NCc1ccccc1Br)c1cccs1	x	x	x	1	+	0
O=C(Nc1ccccc1F)NC1CCCc2ccccc21 (centres undefined)	x	0	323	7	i	0
CCOc1c(Br)cc(Br)cc1/C=C1\SC(N)=NC1=O	i	1	166	-19	i	3
CC(C)C(CCNCc1ccccn1)c1ccc(Cl)cc1 (centres undefined)	i	0	258	38*	i	0
O=[N+]([O-])c1ccc(S(=O)(=O)NN=Cc2ccc(Cl)c(Cl)c2)cc1	x	x	x	-9	i	-3
O=C(CN1C(=O)c2ccccc2C1=O)NCc1ccccn1	x	0	193	6	i	1
Cc1c(Cl)cccc1NC(=O)CSc1nccn1C	i	0	315	-18	i	2
O=C(c1ccc(F)cc1F)N1CCN(c2ccccn2)CC1	i	1	805	19	i	0
O=C1CCC(C(=O)N2CCCCO2)CN1CCc1ccccc1 (centres undefined)	i	9	233	3	i	3
CC(C)C1Cc2c(sc(NC(=S)NC(=O)c3ccccc3)c2C#N)CO1 (centres undefined)	x	1	118	8	i	-2
c1ccc(-c2nnc(-c3ccncc3)nc2-c2ccccc2)cc1	+	3	119	-1	i	4
SMILES	Rce1 inh	GRK2 inh	T cell HTS	SKN-1 inh	Myeloid diff 2	Rin1 Abl inh
COc1ccc(-c2cc(-c3ccc(O)cc3)nc(N)c2C#N)cc1OC	i	4	294	2	i	1
CCOC(=O)NC(Cc1c[nH]c2ccccc12)C(=O)NCCc1ccc(S(N)(=O)=O)cc1 (centres undefined)	i	0	114	-2	i	1
CC(=O)c1ccc(NC(=S)NCC(c2ccco2)N2CCCC2)cc1 (centres undefined)	i	0	574	-3	+	4
CC(C)(C)OC(=O)[C@H](Cc1ccccc1)NC(=O)c1[nH]cnc1C(=O)Nc1ccccc1F	x	x	x	0	i	0
CCN(CC)c1ccc(C2Nc3cccc4cccc(c34)N2)cc1	i	0	280	-5	i	-1
CCOc1ccc2[nH]c3c(N4CCc5ccccc5C4)ncnc3c2c1	+	1	269	12	u	0
Cc1ccc(C)c(S(=O)(=O)N2CCCOC2CNC(=O)C(=O)NCc2ccccc2)c1 (centres undefined)	i	1	209	5	i	0
Cc1ccccc1NC(=S)NNc1ncc(C(F)(F)F)cc1Cl	i	0	197	2	i	-3
CC(=O)Nc1ccc(-c2noc(-c3csc([C@@H]4C[C@H](O)[C@@H](CO)O4)n3)n2)cc1	x	x	x	11	i	0
Cc1ccc(NC(=O)COc2ccccc2)c(NC(=O)c2ccco2)c1	i	0	301	1	i	1
CCOc1ccc(S(=O)(=O)Nc2cc(OC)c(OC)cc2C(=O)O)cc1	+	6	124	-7	i	2
Cc1ccccc1Nc1cc2ccccc2c(=O)[nH]1	i	1	211	2	i	16*
Cc1ccccc1-n1c(SCC(=O)O)nc2sc3c(c2c1=O)CCCC3	i	0	206	36*	i	-3
Brc1ccc(-c2csc(-c3ccncc3)n2)cc1	i	0	270	40*	i	-2
Cc1cc(NC(=O)CSc2nc3c(C)c(C)ccc3cc2C)no1	i	2	468	-8	i	0
CSc1nc(N)c2c(n1)N(C)C=NS2(=O)=O	x	x	x	-7	i	1
CCOC(=O)c1nn(C)c(=S)n(C)c1=O	x	x	x	18	i	3
CCN(CC)CCOC(=O)c1ccc(NC(=O)CCCN2C(=O)/C(=C\c3cccs3)SC2=S)cc1	i	0	158	39*	i	-5
CCN1CCCSC1=S	x	x	x	-3	i	-1
CC[C@H]1c2[nH]c3ccccc3c2C[C@@H]2C(=O)N(c3ccc(F)cc3)C(=O)N21	i	0	442	-5	+	-1
COCC(=O)N1CCC(Oc2ccc(C(=O)NCc3cnc(C)cn3)cc2)CC1	i	1	254	-2	i	-3
Cc1cccc(C(=O)NNC(=O)c2ccccc2C)c1	i	1	165	-10	i	3
